Data published in ChEMBL document CHEMBL4316610, “Synthesis and Biological Studies of (+)-Liquiditerpenoic Acid A (Abietopinoic Acid) and Representative Analogues: SAR Studies” (J Nat Prod, 2019).
Calls of active or inactive are those of the source. The rule behind the calls is not given here.

Tests used:
[1] = molecular target: T1, GABA-A receptor; alpha-1/beta-2/gamma-2 (Homo sapiens) (UniProt P14867+P47870+P18507); test: Modulation of recombinant wild type GABAA receptor alpha1beta2gamma2S (unknown origin) expressed in Xenopus laevis oocytes assessed as increase in GABA-evoked chloride current at 100 uM at -70 mV holding potential by two-microelectrode voltage clamp assay relative to control; assay type: cell-based
Procedure, shortened: (§1)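 Two-microelectrode voltage clamp at -70 mV on Xenopus laevis oocytes expressing α1β2γ2S GABA-A receptors. GABA EC5 (4-5 μM), set individually for each oocyte, applied for 20 s alone, then co-applied with compound at 10 or 100 μM. Potentiation of GABA-evoked current is reported. Dehydroabietic acid served as positive control. Mean ± SEM from at least three oocytes and two oocyte batches.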

[2] = molecular target: T1, GABA-A receptor; alpha-1/beta-2/gamma-2 (Homo sapiens); test: (§2) Modulation of recombinant wild type GABAA receptor alpha1beta2gamma2S (unknown origin) expressed in Xenopus laevis oocytes assessed as increase in GABA-evoked chloride current at -70 mV holding potential by two-microelectrode voltage clamp assay; assay type: cell-based
Procedure, shortened: (§3)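 Two-microelectrode voltage clamp of Xenopus laevis oocytes expressing α1β2γ2S GABA_A receptors, held at -70 mV. GABA EC5 (4-5 μM), determined individually for each oocyte, applied for 20 s alone or co-applied with compound at 10 and 100 μM; potentiation of GABA-evoked current measured. Dehydroabietic acid as positive control; mean ± SEM from at least three oocytes and two oocyte batches.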

[3] = molecular target: T2, GABA-A receptor; alpha-1/beta-2/gamma-2 (Homo sapiens, UniProt P14867+P18507+P47870); test: as §2; assay type: cell-based; procedure, shortened: as §3
T2 sequence (P14867 whole entry): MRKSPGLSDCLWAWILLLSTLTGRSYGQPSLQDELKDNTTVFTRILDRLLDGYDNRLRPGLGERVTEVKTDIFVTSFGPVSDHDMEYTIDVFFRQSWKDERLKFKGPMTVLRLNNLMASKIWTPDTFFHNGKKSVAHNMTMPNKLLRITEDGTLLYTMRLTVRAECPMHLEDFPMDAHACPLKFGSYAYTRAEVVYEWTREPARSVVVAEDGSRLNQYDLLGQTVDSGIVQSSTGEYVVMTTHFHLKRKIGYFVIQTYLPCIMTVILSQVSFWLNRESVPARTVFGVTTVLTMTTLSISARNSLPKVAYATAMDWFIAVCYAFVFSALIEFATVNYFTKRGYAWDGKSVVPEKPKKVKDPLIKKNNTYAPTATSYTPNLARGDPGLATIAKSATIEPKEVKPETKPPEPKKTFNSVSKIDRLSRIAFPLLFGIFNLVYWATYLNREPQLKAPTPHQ
T2 sequence (P47870 whole entry): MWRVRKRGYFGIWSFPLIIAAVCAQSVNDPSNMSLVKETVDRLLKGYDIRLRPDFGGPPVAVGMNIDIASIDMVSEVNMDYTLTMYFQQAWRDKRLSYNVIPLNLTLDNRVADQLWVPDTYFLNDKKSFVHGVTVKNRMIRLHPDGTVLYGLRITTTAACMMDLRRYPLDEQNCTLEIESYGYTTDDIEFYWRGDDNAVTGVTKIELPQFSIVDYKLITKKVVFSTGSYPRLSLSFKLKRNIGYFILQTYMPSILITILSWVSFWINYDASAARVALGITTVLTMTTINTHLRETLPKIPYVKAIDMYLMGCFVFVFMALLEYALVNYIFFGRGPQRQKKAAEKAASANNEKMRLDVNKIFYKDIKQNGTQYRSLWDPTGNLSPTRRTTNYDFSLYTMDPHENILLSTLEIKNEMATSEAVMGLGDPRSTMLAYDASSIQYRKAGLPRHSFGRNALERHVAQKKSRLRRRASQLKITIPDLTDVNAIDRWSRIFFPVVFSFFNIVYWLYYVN
T2 sequence (P18507 whole entry): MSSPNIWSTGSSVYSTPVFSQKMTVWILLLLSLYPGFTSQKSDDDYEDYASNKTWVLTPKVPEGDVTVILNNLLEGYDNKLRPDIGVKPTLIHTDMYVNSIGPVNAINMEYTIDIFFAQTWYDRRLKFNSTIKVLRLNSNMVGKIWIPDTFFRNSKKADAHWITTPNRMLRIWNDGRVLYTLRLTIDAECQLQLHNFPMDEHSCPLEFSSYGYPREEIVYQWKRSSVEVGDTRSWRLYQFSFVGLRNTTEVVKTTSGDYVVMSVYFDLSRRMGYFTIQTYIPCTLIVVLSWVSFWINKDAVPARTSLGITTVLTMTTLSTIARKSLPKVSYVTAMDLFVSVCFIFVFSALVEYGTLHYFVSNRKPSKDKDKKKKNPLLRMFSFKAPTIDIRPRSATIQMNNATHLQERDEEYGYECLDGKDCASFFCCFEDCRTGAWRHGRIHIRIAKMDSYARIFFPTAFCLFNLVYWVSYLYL

[4] = molecular target: T1, GABA-A receptor; alpha-1/beta-2/gamma-2 (Homo sapiens); test: Modulation of recombinant wild type GABAA receptor alpha1beta2gamma2S (unknown origin) expressed in Xenopus laevis oocytes assessed as increase in GABA-evoked chloride current at 10 uM at -70 mV holding potential by two-microelectrode voltage clamp assay relative to control; assay type: cell-based; procedure, shortened: as §1
[5] = Selectivity index, ratio of CC50 for mouse J774 cells to IC50 for Leishmania infantum MCAN/ES/96/BCN150 amastigotes infected in mouse J774 cells; assay type: toxicity, cell-based; settings: read-out: Ratio CC50/IC50
Procedure, shortened: (§4)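 CC50: concentration giving 50% reduction of viability in treated cells relative to untreated; IC50: concentration giving 50% reduction in parasites; SI = CC50/IC50.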

Leishmania infantum [6] = test: Antileishmanial activity against Leishmania infantum MCAN/ES/96/BCN150 promastigotes after 48 hrs by resazurin dye-based fluorometric analysis; assay type: functional, organism-based; settings: Leishmania infantum, MCAN/ES/96/BCN150, 48 h; read-out: IC50
Procedure, shortened: (§5)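 The IC50 is taken as the compound concentration giving a 50% reduction in parasites, reported with SD.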

[7] = Selectivity index, ratio of CC50 for mouse J774 cells to IC50 for Leishmania donovani MHOM/IN/80/DD8 promastigotes; assay type: toxicity; settings: read-out: Ratio CC50/IC50
A549 = test: Antiproliferative activity against human A549 cells after 48 hrs by SRB assay; assay type: functional; settings: A549, 48 h
Leishmania amazonensis [8] = test: Antileishmanial activity against Leishmania amazonensis MHOM/Br/79/Mari promastigotes after 48 hrs by resazurin dye-based fluorometric analysis; assay type: functional, organism-based; settings: Leishmania amazonensis, MHOM/Br/79/Mari, 48 h; read-out: IC50; procedure, shortened: as §5
WiDr = test: Antiproliferative activity against human WiDr cells after 48 hrs by SRB assay; assay type: functional
T47D = test: Antiproliferative activity against human T47D cells after 48 hrs by SRB assay; assay type: functional
[9] = Selectivity index, ratio of CC50 for mouse J774 cells to IC50 for Leishmania infantum MCAN/ES/96/BCN150 promastigotes; assay type: toxicity; settings: read-out: Ratio CC50/IC50
HeLa = test: Antiproliferative activity against human HeLa cells after 48 hrs by SRB assay; assay type: functional
SW1573 = test: Antiproliferative activity against human SW1573 cells after 48 hrs by SRB assay; assay type: functional; settings: SW1573, 48 h
Leishmania amazonensis [10] = test: Antileishmanial activity against Leishmania amazonensis MHOM/Br/79/Mari amastigotes infected in mouse J774 cells after 48 hrs by resazurin dye-based fluorometric analysis; assay type: functional, organism-based; settings: J774, 48 h
HBL-100 = test: Antiproliferative activity against human HBL100 cells after 48 hrs by SRB assay; assay type: functional; settings: HBL-100, 48 h
Leishmania guyanensis [11] = test: Antileishmanial activity against Leishmania guyanensis 141/93 promastigotes after 48 hrs by resazurin dye-based fluorometric analysis; assay type: functional, organism-based; settings: Leishmania guyanensis, 141/93, 48 h; read-out: IC50; procedure, shortened: as §5
[12] = Selectivity index, ratio of CC50 for mouse J774 cells to IC50 for Leishmania amazonensis MHOM/Br/79/Mari amastigotes infected in mouse J774 cells; assay type: toxicity, cell-based; settings: read-out: Ratio CC50/IC50; procedure, shortened: as §4
[13] = Selectivity index, ratio of CC50 for mouse J774 cells to IC50 for Leishmania guyanensis 141/93 promastigotes; assay type: toxicity; settings: read-out: Ratio CC50/IC50
[14] = Cytotoxicity against mouse J774 cells assessed as reduction in cell viability after 48 hrs by resazurin dye-based fluorometric analysis
Procedure, shortened: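 The CC50 is taken as the concentration giving a 50% reduction in cell viability of treated cultures compared with untreated cells.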

Leishmania donovani = test: Antileishmanial activity against Leishmania donovani MHOM/IN/80/DD8 promastigotes after 48 hrs by resazurin dye-based fluorometric analysis; assay type: functional, organism-based; settings: Leishmania donovani, MHOM/IN/80/DD8, 48 h; procedure, shortened: as §5
[15] = Selectivity index, ratio of CC50 for mouse J774 cells to IC50 for Leishmania amazonensis MHOM/Br/79/Mari promastigotes; assay type: toxicity; settings: read-out: Ratio CC50/IC50
Leishmania infantum [16] = test: Antileishmanial activity against Leishmania infantum MCAN/ES/96/BCN150 amastigotes infected in mouse J774 cells after 48 hrs by resazurin dye-based fluorometric analysis; assay type: functional, organism-based; settings: MCAN/ES/96/BCN150, J774, 48 h
UoC-B1 = test: Antiproliferative activity against human UOCB1 cells after 72 hrs by CellTiter-Glo luminescent cell viability assay; assay type: functional, cell-based; settings: UoC-B1, 72 h
BJ = test: Antiproliferative activity against human BJ cells after 72 hrs by CellTiter-Glo luminescent cell viability assay; assay type: ADME, cell-based
NALM-6 [17] = test: Cell cycle arrest in human NALM6 cells assessed as accumulation at G0/G1 phase at 10 uM after 24 hrs by propidium iodide staining-based flow cytometric analysis; assay type: functional
Procedure, shortened: (§6)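 Phosphatidylserine exposure read by Annexin V-FITC/propidium iodide flow cytometry; DNA content by PI staining for cell-cycle distribution.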

SUP-B15 = test: Antiproliferative activity against human SUP-B15 cells after 72 hrs by CellTiter-Glo luminescent cell viability assay; assay type: functional, cell-based; settings: SUP-B15, 72 h
KOPN-8 [18] = test: Induction of apoptosis in human KOPN8 cells assessed as late apoptotic cells at 20 uM after 32 hrs by Annexin V-FITC/propidium iodide staining-based flow cytometric analysis relative to control; assay type: functional
NALM-6 [19] = test: Antiproliferative activity against human NALM6 cells after 72 hrs by CellTiter-Glo luminescent cell viability assay; assay type: functional, cell-based; settings: NALM-6, 72 h
NALM-6 [20] = test: Induction of apoptosis in human NALM6 cells after 24 hrs by Annexin V-FITC/propidium iodide staining-based flow cytometric analysis; assay type: functional, cell-based; procedure, shortened: as §6
NALM-6 [21] = test: Cell cycle arrest in human NALM6 cells assessed as accumulation at G2/M phase at 10 uM after 24 hrs by propidium iodide staining-based flow cytometric analysis; assay type: functional; procedure, shortened: as §6
[22] = Antiproliferative activity against mouse leukemia cells overexpressing BCR/ABL after 72 hrs by CellTiter-Glo luminescent cell viability assay; assay type: functional, cell-based
KOPN-8 [23] = test: Antiproliferative activity against human KOPN8 cells after 72 hrs by CellTiter-Glo luminescent cell viability assay; assay type: functional, cell-based; settings: KOPN-8, 72 h
Leishmania guyanensis [24] = test: Potency index, ratio of miltefosine IC50 to compound IC50 for Leishmania guyanensis 141/93 promastigotes after 48 hrs by resazurin dye-based fluorometric analysis; assay type: functional
[25] = read-out: log(1/IC50) (converted)

Compound	Activity [1]	Activity [4]	IC50 (Leishmania infantum [6])	selectivity ratio [7]	IC50 (Leishmania amazonensis [8])	selectivity ratio [9]	IC50 (Leishmania guyanensis [11])	selectivity ratio [13]	CC50 at 48 h [14]	IC50 (Leishmania donovani; read-out: IC50)	IC50 (Leishmania donovani; [25])	selectivity ratio [15]	also measured
CC(C)C1=CC2=CC[C@H]3[C@](C)(C(=O)O)CCC[C@]3(C)C2CC1 (some centres undefined)	841%	187%	–	–	–	–	–	–	–	–	–	–	Emax [2]: 398%; EC50 [3]: 8.7 µM
COC(=O)[C@]1(C)CCC[C@]2(C)c3cc(C(C)=O)c(C(C)C)cc3CC[C@@H]12	-2.9%	2.7%	2500 nM	8.8	11.6 µM	51.8	14.2 µM	9.1	130 µM	14.8 µM	14.8 µM	11.2	selectivity ratio [5]: 3.5; GI50 (A549): 18 µM; GI50 (WiDr): 17 µM; GI50 (T47D): 10 µM; GI50 (HeLa): 11 µM; GI50 (SW1573): 11 µM; IC50 (Leishmania amazonensis [10]): 31.4 µM; GI50 (HBL-100): 15 µM; selectivity ratio [12]: 4.1; IC50 (Leishmania infantum [16]): 37.2 µM
COC(=O)[C@]1(C)CCC[C@]2(C)c3cc(OC(C)=O)c(C(C)C)cc3C(=O)C[C@@H]12	46.7%	-1%	700 nM	4.1	0.65 µM	25.4	1.3 µM	13.6	17.8 µM	4.4 µM	4.38 µM	27.4	EC50 (UoC-B1): > 40 µM; EC50 (BJ): Non-Toxic; Activity (NALM-6 [17]): Active; EC50 (SUP-B15): 21.7 µM; Activity (KOPN-8 [18]): >85%; EC50 (NALM-6 [19]): 10.7 µM; Activity (NALM-6 [20]): Dose-dependent effect; Activity (NALM-6 [21]): Active; EC50 [22]: 12.2 µM; EC50 (KOPN-8 [23]): 18.5 µM; Ratio IC50 (Leishmania guyanensis [24]): 13
